Results: ChEMBL document CHEMBL3102822, “Synthesis, biological evaluation and molecular docking studies of benzyloxyacetohydroxamic acids as LpxC inhibitors” (Bioorg Med Chem, 2014)
Calls of active or inactive are those of the source. The calls are words filed in the database; no cut-off is given here.

Tests used:
Escherichia coli [1] = assay: Antimicrobial activity against Escherichia coli BL21(DE3) at 10 mM after overnight incubation by agar disc diffusion method; type: functional; details: read-out: DIZ
How it was run: (§1)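 Strains grown overnight in LB broth at 37 °C, 200 rpm; 150 µL overnight suspension spread on LB agar. 15 µL of compound (10 mM stock in DMSO) applied to 6 mm filter paper discs; DMSO negative and CHIR-090 positive controls. Plates incubated overnight at 37 °C; zone of inhibition diameter measured, mean ± SD of three independent experiments.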

[2] = target: T1, UDP-3-O-acyl-N-acetylglucosamine deacetylase (Escherichia coli K-12, UniProt P0A725); assay: Inhibition of Escherichia coli LpxC using UDP-3-O-[(R)-3-hydroxymyristoyl]-N-acetylglucosamine as substrate incubated for 30 mins prior to enzyme addition by fluorescence assay
T1 sequence (P0A725 whole entry): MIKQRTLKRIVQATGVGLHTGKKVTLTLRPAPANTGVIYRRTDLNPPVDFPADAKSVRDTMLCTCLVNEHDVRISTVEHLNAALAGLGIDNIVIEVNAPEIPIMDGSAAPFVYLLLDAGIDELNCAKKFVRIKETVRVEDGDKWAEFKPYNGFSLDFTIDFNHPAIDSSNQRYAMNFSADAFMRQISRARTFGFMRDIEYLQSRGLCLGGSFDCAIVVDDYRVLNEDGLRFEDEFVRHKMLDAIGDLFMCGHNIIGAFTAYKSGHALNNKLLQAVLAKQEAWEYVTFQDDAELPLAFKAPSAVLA

Escherichia coli [3] = assay: Antimicrobial activity against Escherichia coli D22 at 10 mM after overnight incubation by agar disc diffusion method; type: functional; details: read-out: DIZ; how it was run: as §1
[4] = target: T2, UDP-3-O-acyl-N-acetylglucosamine deacetylase (Escherichia coli K-12) (UniProt P0A725); assay: Inhibition of Escherichia coli LpxC using UDP-3-O-[(R)-3-hydroxymyristoyl]-N-acetylglucosamine as substrate up to 200 uM incubated for 30 mins prior to enzyme addition by fluorescence assay
T2 sequence (whole entry): T1 sequence (P0A725 whole entry)
How it was run: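 Purified E. coli LpxC (stored in 50 mM Bis/Tris pH 6.0, 150 mM NaCl). 40 mM MES pH 6.0 with 25 µM substrate, 80 µM DTT, 0.02% Brij 35; inhibitors in DMSO, 0.2 nM–200 µM, 30 min at 37 °C shaking before adding 500 ng enzyme. Stopped with NaOH, neutralized with acetic acid; product derivatized with o-phthaldialdehyde-2-mercaptoethanol in borax, fluorescence ex 340/em 460 nm. IC50 converted to Ki by Cheng-Prusoff (KM 4 µM); mean ± SD, n=3.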

Structure (SMILES) | zone of inhibition at 10000 µM (Escherichia coli [1]) [mm] | IC50 [2] [µM] | zone of inhibition at 10000 µM (Escherichia coli [3]) [mm] | Ki [2] [µM] | inhibition [4]
C#Cc1ccc([C@H](CO)OCC(=O)NO)cc1 | < 6 | > 200 | < 6 | – | –
O=C(COCc1ccc(C#Cc2ccccc2)cc1)NO | 10.6 | > 200 | 13.2 | – | –
C[Si](C)(C)C#Cc1ccc([C@H](CO)OCC(=O)NO)cc1 | 7.1 | > 200 | 7.2 | – | –
O=C(CO[C@H](CO)c1ccccc1)NO | < 6 | > 200 | < 6 | – | –
O=C(CO[C@@H](CO)c1ccc(Br)cc1)NO | < 6 | > 200 | < 6 | – | –
O=C(CO[C@@H](CO)c1ccc(C#Cc2ccccc2)cc1)NO | 9.1 | 31.6 | 13 | 4.4 | –
O=C(NO)[C@H]1O[C@@H](c2ccc(C#Cc3ccc(CN4CCOCC4)cc3)cc2)[C@@H](O)[C@H]1O | < 6 | > 200 | 13.1 | – | –
O=C(CO[C@@H](CO)c1ccc(C#Cc2ccc(CN3CCOCC3)cc2)cc1)NO | 8.7 | 198 | 12.3 | 27.3 | –
C#Cc1ccc([C@@H](CO)OCC(=O)NO)cc1 | < 6 | > 200 | < 6 | – | inactive
O=C(COCc1ccc(C#Cc2ccc(CN3CCOCC3)cc2)cc1)NO | 16.5 | 10.5 | 20.3 | 1.45 | –
O=C(CO[C@@H](CO)c1ccccc1)NO | < 6 | > 200 | < 6 | – | –
O=C(CO[C@H](CO)c1ccc(Br)cc1)NO | < 6 | > 200 | < 6 | – | inactive
C[Si](C)(C)C#Cc1ccc([C@@H](CO)OCC(=O)NO)cc1 | < 6 | > 200 | 7.5 | – | inactive
C[C@@H](O)[C@H](NC(=O)c1ccc(C#Cc2ccc(CN3CCOCC3)cc2)cc1)C(=O)NO | 24.6 | – | 30.3 | – | –
O=C(NO)[C@H](CO)O[C@H](CO)c1ccc(C#Cc2ccc(CN3CCOCC3)cc2)cc1 | 9 | 2.6 | 20.8 | 0.358 | –
O=C(CO[C@H](CO)c1ccc(C#Cc2ccc(CN3CCOCC3)cc2)cc1)NO | 13.4 | 0.69 | 21.2 | 0.095 | –
O=C(CO[C@H](CO)c1ccc(C#Cc2ccccc2)cc1)NO | 9.5 | 0.48 | 20.5 | 0.066 | –
